Active and inactive are the calls of the source. No cut-off for these calls is given here.

In general, IC50 refers to the concentration needed to halve the response being measured.

In data set [1] the test system is Leishmania braziliensis. Description: Antileishmanial activity against Leishmania braziliensis MHOM/BR/75/M2904 promastigotes assessed as reduction in cell viability at 10 uM incubated for 48 hrs by resazurin staining based assay. Format: functional, organism-based. An outline of the steps: (§1)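 Log-phase promastigotes exposed 48 h to compound in RPMI (final DMSO 0.1%); survival read by resazurin relative to DMSO. Screening at 10 µM; IC50 runs at 1–80 µM. Amphotericin B 3.125 µg/mL and 0.1% DMSO as controls; quadruplicate wells, two or three independent experiments; significance by one-way ANOVA with Dunnett post-test.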
(Alamar Blue is a resazurin reagent that responds to reducing activity.)

Data set [2] has as its system Leishmania braziliensis. Briefly: Antileishmanial activity against Leishmania braziliensis MHOM/BR/75/M2904 amastigotes infected in […] cells assessed as cell viability at 10 uM incubated for 48 hrs by resazurin staining based assay (reference value: 10.71 %). Format: functional.
Data set [3] relates to RAW264.7. Briefly: Cytotoxicity against […] RAW264.7 cells assessed as reduction in cell viability at 10 uM incubated for 48 hrs by resazurin staining based assay. The note with it: raw264.7, 48 h. In short, it runs like this: (§2)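 RAW 264.7 macrophages treated 48 h with compound in RPMI (final DMSO 0.1%); survival measured by resazurin viability assay. Screening at 10 µM, IC50 range 1–80 µM. Controls amphotericin B 3.125 µg/mL and 0.1% DMSO; three independent experiments in internal quadruplicate.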

A short description of data set [4]: Solubility of compound in 0.1% DMSO by light microscopy. Format: physicochemical. In short, it runs like this: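 Compounds taken up in aqueous 5% DMSO, diluted in RPMI to 10 µM (final DMSO 0.1%), and inspected by light microscopy for crystal formation.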
Data set [5] relates to RAW264.7. Briefly: Cytotoxicity against […] RAW264.7 cells assessed as reduction in cell viability at 3.125 ug/ml incubated for 48 hrs by resazurin staining based assay. The note with it: raw264.7, 48 h. An outline of the steps: as §2
Data set [6] deals with RAW264.7. Description: Cytotoxicity against […] RAW264.7 cells assessed as reduction in cell viability incubated for 48 hrs by resazurin staining based assay. The note with it: Mus musculus, RAW264.7, 48 h. In short, it runs like this:
as §2

In data set [7] the test system is Leishmania braziliensis. Briefly: Antileishmanial activity against Leishmania braziliensis MHOM/BR/75/M2904 amastigotes infected in […] cells assessed as cell viability at 1 uM incubated for 48 hrs by resazurin staining based assay (reference value: 10.71 %). Format: functional.
For data set [8], the system named is Leishmania braziliensis. Briefly: Antileishmanial activity against Leishmania braziliensis MHOM/BR/75/M2904 promastigotes assessed as reduction in cell viability incubated for 48 hrs by resazurin staining based assay. Format: functional, organism-based. The note with it: MHOM/BR/75/M2904, 48 h. An outline of the steps: as §1
Data set [9] has as its system Leishmania braziliensis. Briefly: Antileishmanial activity against Leishmania braziliensis MHOM/BR/75/M2904 amastigotes infected in […] cells assessed as cell viability at 5 uM incubated for 48 hrs by resazurin staining based assay (reference value: 10.71 %). Format: functional.
The test system of data set [10] is Leishmania braziliensis. Briefly: Antileishmanial activity against Leishmania braziliensis MHOM/BR/75/M2904 amastigotes infected in […] cells assessed as cell viability at 2.5 uM incubated for 48 hrs by resazurin staining based assay (reference value: 10.71 %). It is filed as functional.
The subject of data set [11] is Leishmania braziliensis. Briefly: Antileishmanial activity against Leishmania braziliensis MHOM/BR/75/M2904 amastigotes infected in […] cells assessed as cell viability at 30 uM incubated for 48 hrs by resazurin staining based assay (reference value: 10.71 %). Format: functional.
Data set [12] concerns Leishmania braziliensis. Briefly: Antileishmanial activity against Leishmania braziliensis MHOM/BR/75/M2904 amastigotes infected in […] cells assessed as cell viability at 40 uM incubated for 48 hrs by resazurin staining based assay (reference value: 10.71 %). It is filed as functional.
Data set [13] deals with Leishmania braziliensis. Briefly: Antileishmanial activity against Leishmania braziliensis MHOM/BR/75/M2904 amastigotes infected in […] cells assessed as cell viability at 20 uM incubated for 48 hrs by resazurin staining based assay (reference value: 10.71 %). It is filed as functional.
For data set [14], the system named is Leishmania braziliensis. Briefly: Induction of apoptosis in Leishmania braziliensis MHOM/BR/75/M2904 amastigotes infected in […] RAW264.7 cells incubated for 48 hrs by transmission electron microscopy. Format: functional, organism-based. An outline of the steps: (§3)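 Infected macrophage cultures treated with compound or DMSO control, then examined by transmission electron microscopy for parasite morphology within parasitophorous vacuoles (lobulation, multimembrane vesicles, chromatin fragments).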

Data set [15] relates to Leishmania braziliensis. Briefly: Antileishmanial activity against Leishmania braziliensis MHOM/BR/75/M2904 amastigotes infected in […] cells assessed as reduction in cell viability incubated for 48 hrs by resazurin staining based assay. To be noted: MHOM/BR/75/M2904, RAW264.7, 48 h. Format: functional, organism-based.
The nature of data set [16]: Selectivity index, ratio of IC50 of cytotoxicity against […] RAW264.7 cells to IC50 of antileishmanial activity against Leishmania braziliensis MHOM/BR/75/M2904 amastigotes infected in […] RAW264.7 cells. To be noted: read-out: Ratio IC50. Format: toxicity, cell-based. In short, it runs like this: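 Selectivity index from IC50 on RAW 264.7 macrophages over IC50 against intracellular amastigotes, both after 48 h by resazurin.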

Data set [17] has as its system Leishmania braziliensis. Briefly: Antileishmanial activity against Leishmania braziliensis MHOM/BR/75/M2904 amastigotes infected in […] cells assessed as cell viability at 80 uM incubated for 48 hrs by resazurin staining based assay (reference value: 10.71 %). It is filed as functional.
The test system of data set [18] is Leishmania braziliensis. Briefly: Cell cycle arrest in Leishmania braziliensis MHOM/BR/75/M2904 amastigotes infected in […] cells assessed as lobulated cell bodies incubated for 48 hrs by transmission electron microscopy. Format: functional, organism-based. An outline of the steps: as §3
Data set [19] concerns Leishmania braziliensis. Description: Induction of autophagy in Leishmania braziliensis MHOM/BR/75/M2904 amastigotes infected in […] RAW264.7 cells incubated for 48 hrs by transmission electron microscopy. Format: functional, organism-based. In short, it runs like this: as §3

For `O=C(/C=C/c1ccccc1)OCCCc1cn(Cc2ccc(I)cc2)nn1`, the result in data set [1] was Active. For the same compound, the Activity in data set [2] is given as 52.07%; in data set [3] it was “Non-Toxic”.

Regarding `COc1ccc(Cn2cc(COC(=O)/C=C/c3ccccc3)nn2)cc1`, in data set [1], the outcome was inactive. Further, the Activity is recorded as 76% in data set [2] and “Non-Toxic” in data set [3].

For `O=C(/C=C/c1ccc(Br)cc1)Oc1ccc2c(c1)C(=O)OC2`, the result in [1] was Active. Moreover, the values for the Activity in data set [2] and in data set [3] were 50.14% and “Non-Toxic”, respectively.

In the case of `O=C(/C=C/c1ccccc1)OCc1cn(Cc2c(Cl)cc(Cl)cc2Cl)nn1`, in data set [1], the result was inactive. The values for the Activity in [2] and in data set [3] were 70.38% and “Non-Toxic”, respectively.

For `COc1ccc(Cn2cc(CCCOC(=O)/C=C/c3ccccc3)nn2)cc1`, the Activity in data set [2] is listed as 60.48%; in data set [3] it was “Non-Toxic”.

For the compound `O=C(/C=C/c1ccccc1)OCCCc1cn(Cc2ccc(F)cc2)nn1`, the Activity in data set [2] is recorded as 67.84%; in data set [3] it was “Non-Toxic”.

Consider `O=C(/C=C/c1ccccc1)OCc1cn(Cc2ccccc2Br)nn1`, for which the outcome in [1] was inactive. Moreover, the Activity in [2] is on record as 80.12%; in data set [3] it was “Non-Toxic”.

Regarding `O=C(/C=C/c1ccccc1)OCCCc1cn(Cc2ccccc2Br)nn1`, the Activity in data set [2] is 57.32%; in data set [3], “Non-Toxic”.

As for `O=C(/C=C/c1ccccc1)OCCCc1cn(Cc2ccc(Br)cc2)nn1`, the outcome in data set [1] was Active. Further, the Activity in data set [2] was 45.1%; in data set [3] it was “Non-Toxic”.

Take `O=C(/C=C/c1ccccc1)OCc1cn(Cc2ccc([N+](=O)[O-])cc2)nn1`: the solubility result in data set [4] was “Insoluble”.

`O=C(/C=C/c1ccccc1)OCc1cn(Cc2ccc(C(F)(F)F)cc2)nn1`: in data set [4], the solubility entry is “Insoluble”.

Consider `O=C(/C=C/c1ccccc1)OCc1cn(Cc2ccc(F)cc2)nn1`, for which the outcome in [1] was inactive. For the same compound, the Activity in data set [2] is 59.1%; in [3], “Non-Toxic”.

In the case of `O=C(/C=C/c1ccccc1)OCCCc1cn(Cc2cc(Cl)ccc2Cl)nn1`, the outcome in [1] was Active. Moreover, the Activity is recorded as 45.74% in data set [2] and “Non-Toxic” in data set [3].

In the case of `O=C(/C=C/c1ccccc1)OCCCc1cn(Cc2ccc(F)c(F)c2)nn1`, the Activity in data set [2] is listed as 47.85%; in data set [3], “Non-Toxic”.

In the case of `COc1ccc(/C=C/C(=O)Oc2ccc3c(c2)C(=O)OC3)cc1`, in data set [4], the solubility result is “Insoluble”.

Consider `O=C(/C=C/c1ccc([N+](=O)[O-])cc1)Oc1ccc2c(c1)C(=O)OC2`, for which the values for the Activity in [2] and in data set [3] were 59.54% and “Non-Toxic”, respectively.

For `O=C(/C=C/c1ccccc1)OCCCc1cn(Cc2ccccc2F)nn1`, the Activity in [2] is given as 19.67%; in data set [3], “Non-Toxic”.

Regarding `O=C(/C=C/c1ccccc1)OCc1cn(Cc2ccc(I)cc2)nn1`, the solubility result in data set [4] is recorded as “Insoluble”.

As for `O=C(/C=C/c1ccccc1)OCCCc1cn(Cc2ccc([N+](=O)[O-])cc2)nn1`, in [1], the outcome was Active. For the same compound, the Activity is recorded as 20.58% in [2] and “Non-Toxic” in [3].

With `O=C(/C=C/c1ccccc1)OCc1cn(Cc2ccc(Cl)cc2)nn1`, in data set [4], the solubility result is listed as “Insoluble”.

As for `O=C(/C=C/c1ccccc1)OCc1cn(Cc2ccc(OC(F)(F)F)cc2)nn1`, in data set [1], the outcome was inactive. The results for the Activity in [2] and in data set [3] were 77.39% and “Non-Toxic”, respectively.

As for `O=C(/C=C/c1ccccc1)OCCCc1cn(Cc2ccccc2)nn1`, the outcome in [1] was Active. Also, the Activity was 39.73% in data set [2] and “Non-Toxic” in data set [3].

On to `O=C(/C=C/c1ccccc1)OCCCc1cn(Cc2ccc(Cl)cc2)nn1`, for which the outcome in [1] was Active. For the same compound, the figures for the Activity in data set [2] and in data set [3] were 49.01% and “Non-Toxic”, respectively.

For the compound `O=C(/C=C/c1ccccc1)OCCCc1cn(Cc2ccc(OC(F)(F)F)cc2)nn1`, the result in [1] was Active. Moreover, the Activity is 65.84% in data set [2] and “Non-Toxic” in data set [3].

Consider `C[C@@H]1[C@H](O)[C@@H](C)/C=C/C=C/C=C/C=C/C=C/C=C/C=C/[C@H](O[C@@H]2O[C@H](C)[C@@H](O)[C@H](N)[C@@H]2O)C[C@@H]2O[C@](O)(C[C@@H](O)C[C@@H](O)[C@H](O)CC[C@@H](O)C[C@@H](O)CC(=O)O[C@H]1C)C[C@H](O)[C@H]2C(=O)O` [AMPHOTERICIN B], for which the Activity entry in data set [5] is “Non-Toxic”; in [2] it was 98.25%.

`O=C(/C=C/c1ccc(F)cc1)Oc1ccc2c(c1)C(=O)OC2`: the result in data set [1] was Active. Also, the Activity was 43.87% in [2] and “Non-Toxic” in [3].

Turning to `O=C(/C=C/c1ccccc1)OCc1cn(Cc2ccc(Br)cc2)nn1`, the solubility result in data set [4] is “Insoluble”.

Regarding `O=C(/C=C/c1ccccc1)OCc1cn(Cc2ccc(F)c(F)c2)nn1`, the outcome in [1] was inactive. Besides, the results for the half-inhibitory concentration (IC50) in [6] and in data set [8] were > 80 µM and 3.05 µM, respectively. Also, the Activity in [7] was 85.4%; in data set [2], 68.6 - 86.32%; in [9], 98.18%; in data set [3], “Non-Toxic”; in data set [10], 83.08%; in [11], 95.13%. The Activity in data set [12] was 72.41%; in data set [13] it was 79.77%.

In the case of `O=C(/C=C/c1ccccc1)OCCCc1cn(Cc2ccc(C(F)(F)F)cc2)nn1`, the result in data set [1] was Active. For the same compound, the Activity in [2] is 69.24%; in data set [3], “Non-Toxic”.

With `O=C(/C=C/c1ccc(Cl)cc1)Oc1ccc2c(c1)C(=O)OC2`, the solubility result in data set [4] is listed as “Insoluble”.

On to `O=C(/C=C/c1ccccc1)OCc1cn(Cc2ccccc2)nn1`, for which, in data set [1], the outcome was inactive. The figures for the Activity in [2] and in data set [3] were 19.91% and “Non-Toxic”, respectively.

In the case of `O=C(/C=C/c1ccccc1)OCc1cn(Cc2cc(Cl)ccc2Cl)nn1`, the outcome in [1] was inactive. The Activity in [2] was 78.98%; in data set [3], “Non-Toxic”.

Take `COc1cc(/C=C/C(=O)Oc2ccc3c(c2)C(=O)OC3)cc(OC)c1OC`: the outcome in data set [14], in [1], in [18] and in [19] was Active. Also, the values for the 50% inhibitory concentration (IC50) in data set [6], in data set [8] and in data set [15] were > 80 µM, 7.58 µM and 8.27 µM, respectively. Also, the Activity in data set [2] is recorded as 64.46 - 80.47%; in data set [17] it was 35.51%; in data set [9], 79.72%; in data set [3] it was “Non-Toxic”; in data set [10], 74.54%; in data set [11] it was 47.12%. Moreover, the Activity in data set [12] is on record as 46.33%; in [13], 19.71%. For the same compound, the selectivity ratio in [16] was > 9.67.

Source of the values: ChEMBL document CHEMBL4311973, “Synthesis of cinnamic acid derivatives and leishmanicidal activity against Leishmania braziliensis” (Eur J Med Chem, 2019).
